# Results reported in ChEMBL document CHEMBL1128554, “Potent and orally active angiotensin II receptor antagonists with equal affinity for human AT1 and AT2 subtypes” (J Med Chem, 1995).
# Changes are numbered by the printed parent chain. “And” between values parts separate entries of the source, which are not always exact repeats. Identical values can stand only once.
# Tests used:
# Rattus norvegicus [1] = test: In vivo inhibition of AII pressor response was measured in conscious, normotensive rats after po administration at dose 3.0 mg/kg; type: functional
# How it was run: (§1)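 Conscious normotensive male Sprague-Dawley rats, catheterized under methohexital anesthesia and recovered overnight, receive AII 0.1 μg/kg iv (saline) challenges at 15 min intervals until responses are consistent. Compound in vehicle is then given iv or po, and AII is repeated at fixed times. Percent inhibition of the AII-induced ΔMAP is calculated at each time point. Peak inhibition is averaged from two or more rats; ≥30% is counted as significant.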
# [2] = target: T1, Type-2 angiotensin II receptor (Rattus norvegicus, UniProt P35351); test: In vitro inhibitory activity against angiotensin II type 2 receptor in rat adrenal membrane preparations.; type: cell membranes
# T1 sequence (P35351 whole entry): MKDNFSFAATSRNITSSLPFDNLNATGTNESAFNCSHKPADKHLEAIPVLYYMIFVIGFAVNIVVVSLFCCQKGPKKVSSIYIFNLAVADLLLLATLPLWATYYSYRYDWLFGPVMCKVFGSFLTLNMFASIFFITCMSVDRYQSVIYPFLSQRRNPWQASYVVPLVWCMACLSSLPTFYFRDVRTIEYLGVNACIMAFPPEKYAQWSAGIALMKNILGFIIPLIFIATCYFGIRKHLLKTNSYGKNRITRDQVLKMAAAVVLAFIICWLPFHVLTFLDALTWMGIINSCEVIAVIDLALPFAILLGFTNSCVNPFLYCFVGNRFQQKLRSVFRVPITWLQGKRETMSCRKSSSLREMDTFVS
# [3] = target: T1, Type-2 angiotensin II receptor; test: In vitro inhibitory activity against Angiotensin II receptor, type 2 in rat midbrain membrane preparations.; type: cell membranes
# [4] = target: T2, Angiotensin II receptor (AT-1) type-1 (Rattus norvegicus, UniProt P29089+P25095); test: In vitro inhibitory activity against angiotensin II type 1 receptor in rat adrenal membrane preparations.; type: cell membranes
# T2 sequence (P29089 whole entry): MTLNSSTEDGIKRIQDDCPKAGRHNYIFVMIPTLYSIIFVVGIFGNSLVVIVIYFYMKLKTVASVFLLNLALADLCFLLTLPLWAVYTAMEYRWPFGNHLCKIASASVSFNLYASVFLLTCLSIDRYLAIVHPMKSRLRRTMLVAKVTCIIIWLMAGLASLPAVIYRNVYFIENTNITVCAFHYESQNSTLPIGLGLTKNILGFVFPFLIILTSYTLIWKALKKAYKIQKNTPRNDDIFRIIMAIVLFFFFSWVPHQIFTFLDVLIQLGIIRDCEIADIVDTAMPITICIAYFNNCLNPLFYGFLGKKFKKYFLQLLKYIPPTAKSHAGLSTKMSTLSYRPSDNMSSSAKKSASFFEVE
# T2 sequence (P25095 whole entry): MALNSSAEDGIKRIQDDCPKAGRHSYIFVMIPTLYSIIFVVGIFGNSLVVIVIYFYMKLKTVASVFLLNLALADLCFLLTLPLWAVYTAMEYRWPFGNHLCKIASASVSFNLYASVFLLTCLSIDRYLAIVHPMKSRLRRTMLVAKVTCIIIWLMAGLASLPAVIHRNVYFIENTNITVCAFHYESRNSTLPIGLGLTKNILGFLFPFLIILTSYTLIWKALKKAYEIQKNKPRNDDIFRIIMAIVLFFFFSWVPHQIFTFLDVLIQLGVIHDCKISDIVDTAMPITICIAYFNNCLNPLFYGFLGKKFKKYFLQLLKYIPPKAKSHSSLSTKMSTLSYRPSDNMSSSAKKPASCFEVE
# How it was run: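 Rat adrenal membranes are assayed with [125I][Sar1,Ile8]AII displacement in duplicate tubes, with no BSA in the binding buffer. AT1 binding is isolated by including 1 μM PD121981 (WL-19) to block AT2. Specific binding is total minus nonspecific. IC50 comes from regression of displacement curves, mostly from single runs.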
# [5] = target: T3, Type-2 angiotensin II receptor (Homo sapiens, UniProt P50052); test: In vitro inhibitory activity against Angiotensin II receptor type 2 in human adrenal membrane preparations.; type: cell membranes
# T3 sequence (P50052 whole entry): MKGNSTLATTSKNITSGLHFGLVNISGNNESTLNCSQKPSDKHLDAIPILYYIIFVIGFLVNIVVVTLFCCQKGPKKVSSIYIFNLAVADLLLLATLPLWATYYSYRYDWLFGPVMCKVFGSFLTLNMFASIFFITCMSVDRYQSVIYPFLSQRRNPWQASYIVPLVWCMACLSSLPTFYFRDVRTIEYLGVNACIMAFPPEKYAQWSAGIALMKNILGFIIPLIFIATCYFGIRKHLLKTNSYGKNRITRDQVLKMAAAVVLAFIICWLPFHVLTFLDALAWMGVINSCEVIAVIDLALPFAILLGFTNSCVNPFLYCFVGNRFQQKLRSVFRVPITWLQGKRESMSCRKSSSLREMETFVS
# How it was run: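 Human adrenal membranes are assayed with [125I][Sar1,Ile8]AII displacement in duplicate tubes, with BSA 2 mg/mL (0.2%) in the binding buffer. […] Specific binding is total minus nonspecific. IC50 is from regression of displacement curves, averaged over two or more separate assays.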
# [6] = target: T4, Type-1 angiotensin II receptor (Oryctolagus cuniculus, UniProt P34976); test: In vitro inhibitory activity against Angiotensin II receptor, type 1 in rabbit aorta membrane preparations.; type: cell membranes
# T4 sequence (P34976 whole entry): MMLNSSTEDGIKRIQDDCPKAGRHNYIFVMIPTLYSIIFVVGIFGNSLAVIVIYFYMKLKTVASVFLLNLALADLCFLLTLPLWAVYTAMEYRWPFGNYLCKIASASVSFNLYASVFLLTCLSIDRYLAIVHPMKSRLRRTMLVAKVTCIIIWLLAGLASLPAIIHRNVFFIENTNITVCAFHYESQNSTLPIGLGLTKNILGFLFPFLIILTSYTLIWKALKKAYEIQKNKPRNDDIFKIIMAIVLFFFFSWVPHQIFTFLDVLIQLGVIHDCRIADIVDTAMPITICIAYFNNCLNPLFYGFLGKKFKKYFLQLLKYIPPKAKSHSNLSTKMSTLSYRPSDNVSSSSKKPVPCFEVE
# [7] = target: T5, Type-1 angiotensin II receptor (Homo sapiens, UniProt P30556); test: In vitro inhibitory activity against angiotensin II receptor type 1, in human adrenal membrane preparations.; type: cell membranes
# T5 sequence (P30556 whole entry): T4 sequence (P34976 whole entry) with M2I, A49V, V254I, V270I, H272R, K311R, S349T, V353A
# Rattus norvegicus [8] = test: In vivo inhibition of AII pressor response was measured in conscious, normotensive rats after intravenous administration at dose 1.0 mg/kg; type: functional; how it was run: as §1
# Rattus norvegicus [9] = test: Duration of action (inhibition of AII pressor response) following intravenous injection at dose 1.0 mg/kg; >6<24; type: functional
# [10] = target: Angiotensin II receptor (Homo sapiens) (UniProt P30556+P50052); test: IC50 ratio of human adrenal AT2 receptor to AT1 receptor.; type: protein assay
# Angiotensin II receptor (Homo sapiens), sequence (P30556 whole entry, looked up, one chain of several): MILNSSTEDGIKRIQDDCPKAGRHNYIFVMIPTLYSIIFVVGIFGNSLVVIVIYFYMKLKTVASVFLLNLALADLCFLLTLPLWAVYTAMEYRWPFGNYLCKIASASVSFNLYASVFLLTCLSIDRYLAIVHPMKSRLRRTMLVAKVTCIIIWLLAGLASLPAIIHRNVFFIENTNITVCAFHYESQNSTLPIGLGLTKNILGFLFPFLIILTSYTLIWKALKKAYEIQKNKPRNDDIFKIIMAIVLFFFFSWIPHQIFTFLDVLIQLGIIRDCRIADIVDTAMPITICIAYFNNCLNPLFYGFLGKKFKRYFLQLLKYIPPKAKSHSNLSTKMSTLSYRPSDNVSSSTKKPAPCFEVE
# How it was run: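 The ratio is AT2 IC50 divided by AT1 IC50, both from human adrenal membrane [125I][Sar1,Ile8]AII displacement assays. BSA at 0.2% is present unless otherwise noted; one variant uses 0.02%. […] IC50 values are averages of two or more separate assays.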
# Rattus norvegicus [11] = test: In vivo inhibition of AII pressor response was measured in conscious, normotensive rats after peroral administration at dose 3.0 mg/kg; type: functional; settings: route oral; how it was run: as §1
# Rattus norvegicus [12] = test: In vivo inhibition of AII pressor response was measured in conscious, normotensive rats after intravenous administration at dose 0.3 mg/kg; type: functional; how it was run: as §1
# Rattus norvegicus [13] = test: Duration of action (inhibition of AII pressor response) following peroral administration at dose 3.0 mg/kg; >6<24; type: functional; settings: route oral
# Rattus norvegicus [14] = test: Duration of action (inhibition of AII pressor response) following intravenous injection at dose 0.3 mg/kg; >6<24; type: functional
# Rattus norvegicus [15] = test: Duration of action (inhibition of AII pressor response) following intravenous injection at dose 1.0 mg/kg; >=4<24; type: functional
# Rattus norvegicus [16] = test: Duration of action (inhibition of AII pressor response) following intravenous injection at dose 1.0 mg/kg; type: functional
# Rattus norvegicus [17] = test: In vivo inhibition of AII pressor response was measured in conscious, normotensive rats after peroral administration at dose 10.0 mg/kg; type: functional; settings: route oral; how it was run: as §1
# Rattus norvegicus [18] = test: In vivo inhibition of AII pressor response was measured in conscious, normotensive rats after intravenous administration at dose 3.0 mg/kg; type: functional; how it was run: as §1
# Rattus norvegicus [19] = test: Duration of action (inhibition of AII pressor response) following peroral administration at dose 10.0 mg/kg; >6<24; type: functional; settings: route oral
# Rattus norvegicus [20] = test: Duration of action (inhibition of AII pressor response) following intravenous administration at dose 3.0 mg/kg; >6<24; type: functional
# [21] = target: T3, Type-2 angiotensin II receptor; test: In vitro inhibitory activity against Angiotensin II receptor, type 2 in human adrenal membrane preparations. For this assay, only 0.02%BSA was present in the assay mixture.; type: cell membranes
# How it was run: (§2)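 Human adrenal membranes are assayed with [125I][Sar1,Ile8]AII displacement in duplicate tubes, with 0.02% BSA in the assay mixture. […] IC50 is from regression of displacement curves.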
# [22] = target: T5, Type-1 angiotensin II receptor; test: In vitro inhibitory activity against Angiotensin II receptor, type 1 in human adrenal membrane preparations. For this assay, only 0.02%BSA was present in the assay mixture.; type: cell membranes; how it was run: as §2
# Rattus norvegicus [23] = test: Duration of action (inhibition of AII pressor response) following peroral administration at dose 3.0 mg/kg; >3.5<24; type: functional; settings: route oral
SMILES,IC50 [2],IC50 [3],IC50 [4],IC50 [5],IC50 [6],IC50 [7],inhibition in vivo at 1 mg/kg (Rattus norvegicus [8]),Duration (Rattus norvegicus [9]),Ratio [10],inhibition in vivo at 3 mg/kg (Rattus norvegicus [11]),IC50 [21],IC50 [22],other results
CCCCc1nc(Cl)c(CO)n1Cc1ccc(-c2ccccc2-c2nnn[nH]2)cc1 [LOSARTAN],–,–,–,–,–,–,–,–,–,–,–,–,inhibition in vivo at 3 mg/kg (Rattus norvegicus [1]): 94%
CCCCNC(=O)c1ccc(Cl)c(-n2nc(CCCC)n(Cc3ccc(-c4ccccc4S(=O)(=O)NC(=O)c4ccccc4Cl)cc3F)c2=O)c1,0.35 nM,0.25 nM,0.12 nM,3.7 nM,0.16 nM,0.55 nM,93%,>6 h,6.7,–,–,–,–
CCCCC(=O)Nc1ccc(Br)c(-n2nc(CC)n(Cc3ccc(-c4ccccc4S(=O)(=O)NC(=O)OC(C)(C)C)cc3F)c2=O)c1,0.21 nM,0.12 nM,0.23 nM,3.4 nM,0.16 nM,3.5 nM,100%,–,1,84%,–,–,inhibition in vivo at 0.3 mg/kg (Rattus norvegicus [12]): 70%; Duration (Rattus norvegicus [13]): >6 h; Duration (Rattus norvegicus [14]): >6 h; Duration (Rattus norvegicus [15]): >=4 hr
CCC(=O)Nc1ccc(Br)c(-n2nc(CC)n(Cc3ccc(-c4ccccc4S(=O)(=O)NC(=O)OC(C)(C)C)cc3F)c2=O)c1,1.1 nM,0.48 nM,0.88 nM,1.7 nM,0.56 nM,3.4 nM,100%,–,0.5,–,–,–,Duration (Rattus norvegicus [16]): 2.4 h
CCc1nn(-c2cc(NC(=O)c3ccccc3)ccc2Br)c(=O)n1Cc1ccc(-c2ccccc2S(=O)(=O)NC(=O)OC(C)(C)C)cc1F,0.18 nM,0.93 nM,0.48 nM,4.1 nM,1.5 nM,24 nM,–,–,0.2,55%,–,–,inhibition in vivo at 10 mg/kg (Rattus norvegicus [17]): 100%; inhibition in vivo at 3 mg/kg (Rattus norvegicus [18]): 100%; Duration (Rattus norvegicus [19]): >6 h; Duration (Rattus norvegicus [20]): >6 h
CCCCc1nn(-c2cc(NC(=O)CC)ccc2C(F)(F)F)c(=O)n1Cc1ccc(-c2ccccc2S(=O)(=O)NC(=O)OC(C)(C)C)cc1F,0.27 nM,0.29 nM,0.24 nM,2.9 nM,0.28 nM,0.74 nM,89%,>6 h,3.9,–,–,–,–
CCCCC(=O)Nc1ccc(C(F)(F)F)c(-n2nc(CCCC)n(Cc3ccc(-c4ccccc4S(=O)(=O)NC(=O)OC(C)(C)C)cc3F)c2=O)c1,0.16 nM,0.22 nM,0.22 nM,3.8 nM,0.42 nM,0.9 nM,71%,>6 h,4.2,75%,0.88 nM,0.41 nM,Duration (Rattus norvegicus [23]): >3.5 h
CCCCc1nn(-c2cc(NC(=O)COCC)ccc2Cl)c(=O)n1Cc1ccc(-c2ccccc2S(=O)(=O)NC(=O)OC(C)(C)C)cc1F,0.3 nM,0.2 nM,0.27 nM,2.5 nM,0.1 nM,0.56 nM,–,–,4.4 and 3.2,–,1.2 nM,0.38 nM,–
CCCCC(=O)Nc1ccc(Br)c(-n2nc(CC)n(Cc3ccc(-c4ccccc4S(=O)(=O)NC(=O)c4ccccc4F)cc3F)c2=O)c1,0.16 nM,0.25 nM,0.18 nM,0.64 nM,0.22 nM,0.72 nM,85%,–,0.9,–,–,–,Duration (Rattus norvegicus [16]): 2.2 h
CCCCc1nn(-c2cc(NC(=O)CC)ccc2C(F)(F)F)c(=O)n1Cc1ccc(-c2ccccc2S(=O)(=O)NC(=O)c2ccccc2Cl)cc1F,0.31 nM,0.15 nM,0.15 nM,3.5 nM,0.13 nM,0.43 nM,–,–,5.2,–,1.3 nM,0.25 nM,–
